TNAP act hiacc: TNAP (human) activation, high acceptor; 200,000 tested, under 10 active; P05186; activation factor at 20 µM; AID 1136; purified TNAP, CDP-star luminescence, 1 M DEA, 30 min; stronger effect = higher value; 0 = EDTA background, 1 = DMSO-only activity;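 active = activation factor at least 2 at 20 µM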
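Assay system: human TNAP; Input: enzyme diluted 1/800 final; Reagent: CDP-star luminogenic substrate at 100 µM final; Timing: 30 min, room temperature; Signal: luminescence; Evaluation: TNAP activation factor scaled between EDTA and DMSO control wells.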
ABCB1 inh: blocks JC-1 efflux by human ABCB1 transporter; P08183; CCRF-Adr cells, flow cytometry; inhibition, % at 6.6 µM; 0.067% of 190,000 active; in the data active = inhibition above about 40%;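 also: 0% = vehicle and 100% = reference inhibitor; higher value means more JC-1 retained so stronger ABCB1 efflux block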
TNAP inh hi DEA: inhibitors of human TNAP at high phosphate acceptor concentration. AID 1135. purified TNAP, CDP-star luminescence, 1 M DEA. 0.03% of 200,000 active. P05186. inhibition, % at 20 µM;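 active = over 50% inhibition of tissue-nonspecific alkaline phosphatase at 20 µM in the single-dose screen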;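 also: plate controls were DMSO wells for no effect and EDTA-quenched wells as full inhibition for full effect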
TNAP inh noacc: inhibitors of human TNAP without phosphate acceptor | P05186 | purified TNAP, CDP-star luminescence, 30 min | inhibition, % at 20 µM | 0.26% of 200,000 active;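 active = tissue-nonspecific alkaline phosphatase inhibition above about 50% at 20 µM in the single-dose screen, limit read from the data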;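 also: 0% = DMSO negative control and 100% = EDTA positive control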
ABCG2 block: human ABCG2 inhibition, ABCB1 as counter-screen | inhibition, % at 6.6 µM | IgMXP3 cells, JC-1 efflux, flow cytometry | Q9UNQ0 | AID 1325 | 0.1% of 190,000 active;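 active = inhibition above 80%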;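 also: 0% = DMSO and 100% = nicardipine control wells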
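Incubation: cells with compound and JC-1, 10 min at 25 °C, rotating, no wash / Test system: IgMXP3 (ABCG2) plus far-red-tagged CCRF-Adr (ABCB1) cells / Compound dosing: one concentration, 6.6 µM final / Also added: JC-1 fluorescent substrate / Evaluation: efflux inhibition in percent versus controls / Detection: flow cytometry, 530 nm JC-1 signal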
PKD1 kinase inh: blocks activity of human protein kinase D1 | Q15139 | PKD1 kinase fluorescence polarization assay | inhibition, % (concentration not given with the values) | 0.056% of 200,000 active; in the data active = inhibition above about 50%
* hit, by the source's call. Hits are enriched below; roughly 0.48% of the tested compounds scored in any of these assays.

How did Cc1ccc(CNC(=O)COc2ccc(C(=O)c3ccc(F)cc3)cc2)cc1 do in these assays?
TNAP act hiacc: 1; ABCB1 inh: 0; TNAP inh hi DEA: 4; TNAP inh noacc: 0; ABCG2 block: 1; PKD1 kinase inh: -6

What do the screens show for `O=C(NNC(=O)c1ccc(O)cc1O)c1ccc(Cl)cc1`?
TNAP act hiacc: 1; ABCB1 inh: 0; TNAP inh hi DEA: 0; TNAP inh noacc: 76*; ABCG2 block: -1; PKD1 kinase inh: -14

How did CNC(=S)N1CCN(c2nc3ccccc3s2)CC1 do in these assays?
TNAP act hiacc: 1.1; ABCB1 inh: 0; TNAP inh hi DEA: -5; TNAP inh noacc: -7; ABCG2 block: 2; PKD1 kinase inh: 4

What do the screens show for `O=C1c2ccccc2-c2nc3ncnn3c(-c3ccccc3)c21`?
PKD1 kinase inh: -3

What do the screens show for `CC(=O)n1nc(-c2ccccc2)nc1NCc1ccc(N(C)C)cc1`?
TNAP act hiacc: 1; ABCB1 inh: 1; TNAP inh hi DEA: -4; TNAP inh noacc: 50*; ABCG2 block: 7; PKD1 kinase inh: -9

Results for CCNc1nc(SCC(=O)OC)nc(N(C)C)n1 ?
TNAP act hiacc: 1.1; ABCB1 inh: 0; TNAP inh hi DEA: -6; TNAP inh noacc: -2; ABCG2 block: 0; PKD1 kinase inh: -5

How did COc1ccc(-c2cc(C(=O)NN)[nH]n2)cc1 do in these assays?
TNAP act hiacc: 0.9; ABCB1 inh: -1; TNAP inh hi DEA: 8; TNAP inh noacc: 93*; ABCG2 block: 2; PKD1 kinase inh: -8

Results for O=C(CC(Sc1n[nH]c(-c2ccccc2)n1)c1ccccc1)NCc1ccccc1 (configuration not stated) ?
TNAP act hiacc: 1; ABCB1 inh: 0; TNAP inh hi DEA: -4; TNAP inh noacc: 35; ABCG2 block: 61; PKD1 kinase inh: 8

What do the screens show for `NC(=S)N/N=C/c1coc2c(ccc3ccccc32)c1=O`?
TNAP act hiacc: 0.9; ABCB1 inh: 0; TNAP inh hi DEA: 6; TNAP inh noacc: -25; ABCG2 block: -2; PKD1 kinase inh: -14

What do the screens show for `COc1cccc(/C=N/NC(=O)c2cc(C34CC5CC(CC(C5)C3)C4)[nH]n2)c1`?
TNAP act hiacc: 0.9; ABCB1 inh: 0; TNAP inh hi DEA: 6; TNAP inh noacc: 86*; ABCG2 block: -1; PKD1 kinase inh: -6

What do the screens show for `COCCN(Cc1ccccc1)C(=O)c1c(C)nn(-c2ccccc2)c1C`?
TNAP act hiacc: 1; ABCB1 inh: 0; TNAP inh hi DEA: 1; TNAP inh noacc: -8; ABCG2 block: 2; PKD1 kinase inh: 2

Results for CN(C)c1nc(N)nc(CSc2n[nH]c(-c3ccccc3)n2)n1 ?
TNAP act hiacc: 1; ABCB1 inh: -3; TNAP inh hi DEA: 0; TNAP inh noacc: 68*; ABCG2 block: -2; PKD1 kinase inh: 3

Results for Cc1cc(C)n2[nH]c(=O)c(N=Nc3ccc(S(N)(=O)=O)cc3)c2n1 ?
TNAP act hiacc: 0.8; ABCB1 inh: 0; TNAP inh hi DEA: 21; TNAP inh noacc: 91*; ABCG2 block: 1; PKD1 kinase inh: -9

What do the screens show for `O=C(N/N=C/c1ccccc1C(=O)O)c1cc(-c2ccc3c4c(cccc24)CC3)n[nH]1`?
TNAP act hiacc: 1; ABCB1 inh: 0; TNAP inh hi DEA: -2; TNAP inh noacc: 74*; ABCG2 block: 0; PKD1 kinase inh: -4

What do the screens show for `Cc1ccc(-c2cc(C(=O)N/N=C/c3c(C)nn(-c4ccccc4)c3C)[nH]n2)cc1`?
TNAP act hiacc: 1; ABCB1 inh: 0; TNAP inh hi DEA: 5; TNAP inh noacc: 83*; ABCG2 block: -2; PKD1 kinase inh: -8

Results for Cn1c(N)c(C(=O)CSc2nc(N)cc(N)n2)c(=O)n(C)c1=O ?
TNAP act hiacc: 1; ABCB1 inh: 0; TNAP inh hi DEA: -3; TNAP inh noacc: -8; ABCG2 block: 1; PKD1 kinase inh: -5

What do the screens show for `Cc1nn(-c2ccccc2)c(C)c1/C=N/NC(=O)c1cc(C(C)(C)C)[nH]n1`?
TNAP act hiacc: 1; ABCB1 inh: 1; TNAP inh hi DEA: -4; TNAP inh noacc: -10; ABCG2 block: 45; PKD1 kinase inh: -1

How did Cc1ccc(-c2cc(C(=O)N/N=C/c3c(C)nn(-c4ccccc4)c3C)n[nH]2)s1 do in these assays?
TNAP act hiacc: 0.9; ABCB1 inh: 0; TNAP inh hi DEA: 6; TNAP inh noacc: 60*; ABCG2 block: -3; PKD1 kinase inh: -11

How did Cc1[nH]nc2c1C(=O)CC(C)(C)C2 do in these assays?
TNAP act hiacc: 1; ABCB1 inh: 0; TNAP inh hi DEA: -1; TNAP inh noacc: 55*; ABCG2 block: 2; PKD1 kinase inh: 4

How did CC(C)CNC(=O)Cn1c(=O)c2c(ncn2CC(C)C)n(Cc2ccccc2)c1=O do in these assays?
TNAP act hiacc: 1.1; ABCB1 inh: 0; TNAP inh hi DEA: -7; TNAP inh noacc: -18; ABCG2 block: 2; PKD1 kinase inh: 0

What do the screens show for `COc1ccc(C=C2C(=O)c3ccccc3C2=O)cc1O`?
TNAP act hiacc: 0.5; ABCB1 inh: 0; TNAP inh hi DEA: 53*; TNAP inh noacc: -12; ABCG2 block: 0; PKD1 kinase inh: 4

Results for Cc1c(C#N)c(N)nc(Cl)c1C#N ?
TNAP act hiacc: 1; ABCB1 inh: 1; TNAP inh hi DEA: -3; TNAP inh noacc: -6; ABCG2 block: 6; PKD1 kinase inh: 115*

How did FC(F)(F)c1cnc(Sc2ncn[nH]2)c(Cl)c1 do in these assays?
TNAP act hiacc: 1; ABCB1 inh: 3; TNAP inh hi DEA: 3; TNAP inh noacc: -6; ABCG2 block: 10; PKD1 kinase inh: 0

What do the screens show for `Cc1nn(-c2ccccc2)c(C)c1-c1cc(C(=O)N/N=C/c2cccnc2)[nH]n1`?
TNAP act hiacc: 1; ABCB1 inh: -1; TNAP inh hi DEA: -4; TNAP inh noacc: -49; ABCG2 block: 10; PKD1 kinase inh: 4

Results for NNC(=O)c1cc(-c2ccco2)[nH]n1 ?
TNAP act hiacc: 1; ABCB1 inh: 0; TNAP inh hi DEA: 1; TNAP inh noacc: 75*; ABCG2 block: 2; PKD1 kinase inh: -4

Results for COc1ccc2nc(C)cc(SCC(=O)N/N=C/c3ccc(O)c(O)c3)c2c1 ?
TNAP act hiacc: 0.8; ABCB1 inh: -1; TNAP inh hi DEA: 20; TNAP inh noacc: 76*; ABCG2 block: -1; PKD1 kinase inh: 0

How did CN(CC(=O)Nc1ccc(N2CCOCC2)cc1)CC(=O)Nc1ccccc1C#N do in these assays?
TNAP act hiacc: 1; ABCB1 inh: 1; TNAP inh hi DEA: -3; TNAP inh noacc: 50*; ABCG2 block: 8; PKD1 kinase inh: -2

How did Cc1ccccc1OCCn1cnc2cc([N+](=O)[O-])ccc2c1=O do in these assays?
TNAP act hiacc: 1; ABCB1 inh: 1; TNAP inh hi DEA: 1; TNAP inh noacc: -1; ABCG2 block: 2; PKD1 kinase inh: -4

From PubChem
